# Experimental data from different studies.
# Target: Mitogen-activated protein kinase 11 (MAPK11, Homo sapiens, UniProt Q15759)
SMILES,read-out,technique,tested at,remaining binding [%]
CCS(=O)(=O)c1cc2cc(C[C@@](O)(CC(C)(C)c3ccc(F)cc3C(N)=O)C(F)(F)F)[nH]c2cn1,cell-free assay,competition with immobilised ligand,1 µM,100
C=CC(=O)N1CCC(C(=O)NCC(=O)N2CCN(c3nc(-c4cnc(N)nc4C(F)F)nc(N4CCOCC4)n3)CC2)CC1,binding,competition with immobilised ligand,1 µM,89
N[C@@H]1CCN(c2nccc(-c3cnn4ncccc34)n2)C1,binding,competition with immobilised ligand,1 µM,100
CCN1CCN(Cc2ccc(C(=O)Nc3ccc(C)c(Oc4ccc5c(c4)CC(=O)N5)c3)cc2C(F)(F)F)CC1,binding,competition with immobilised ligand,1 µM,7
CC(=O)N1CCC(c2ccc(C(=O)NC3=NCCN3)cc2C(F)(F)F)CC1,cell-free assay,competition with immobilised ligand,1 µM,98
N#Cc1ccccc1CSc1nnc2c(n1)[nH]c1ccccc12,binding,competition with immobilised ligand,10 µM,94
COc1cnc(Nc2cccc(S(N)(=O)=O)c2)nc1N1CCN(c2ccccc2)CC1,binding,competition with immobilised ligand,1 µM,100
O=C(c1ccc(Nc2ncc(Cl)c(-c3ccc(Cl)s3)n2)cc1)N1CCC(N2CCCC2)CC1,binding,competition with immobilised ligand,1 µM,73
COc1cc(-c2cn(C3CCc4ccccc4N(CC(F)(F)F)C3=O)nn2)ccc1-n1ccc(C)n1 (stereo not shown),cell-free assay,competition with immobilised ligand,1 µM,82
c1cnn2ncc(-c3ccnc(N4CCC45COC5)n3)c2c1,binding,competition with immobilised ligand,1 µM,100
CSc1cccnc1N1CCN(Cc2nc3ccccc3[nH]2)CC1,cell-free assay,competition with immobilised ligand,1 µM,100
COc1ccnn2ncc(-c3ccnc(N(C)C)n3)c12,binding,competition with immobilised ligand,1 µM,92
C[C@@]1(Cc2ccc(C#N)cc2)C(=O)N(c2cc(Cl)cc(Cl)c2)c2ncc(C(=O)NC3(c4nc(C5CCC5)no4)CC3)n21,cell-free assay,competition with immobilised ligand,1 µM,100
CNC(=O)[C@@H]1CC[C@@H](n2c(-c3ccc4cnccc4c3)nc3ccc(C(=O)NCc4cccc(C(N)=O)c4)cc32)C1,binding,competition with immobilised ligand,1 µM,100
C[C@H]1CCN(c2nccc(-c3cnn4ncccc34)n2)C1,binding,competition with immobilised ligand,1 µM,55
c1cncc(-c2cccc(Nc3nccc(NC4CCCCC4)n3)c2)c1,binding,competition with immobilised ligand,10 µM,89
CN(c1nccc(-c2cnn3ncccc23)n1)C1CC1,binding,,1 µM,89
O=C(NCC1CCOCC1)c1n[nH]cc1NC(=O)c1c(F)cccc1F,binding,competition with immobilised ligand,1 µM,96
O=C(N[C@H]1CCCCC/C=C\C2C[C@@]2(C(=O)O)NC(=O)[C@@H]2C[C@@H](Oc3ccncc3)CN2C1=O)OC1CCCC1 (stereo partly shown),binding,competition with immobilised ligand,1 µM,100
C[C@@H]1CN(c2ccc3ncc(-c4ccc5[nH]nc(C6CC6)c5c4)n3n2)C[C@H](C)O1,binding,competition with immobilised ligand,0.5 µM,100
O=C(NCCCN1CCOCC1)c1ccc(Nc2nccc(-c3cc4ccccc4s3)n2)cc1,binding,competition with immobilised ligand,1 µM,98
CN(C)c1ncnc(-c2ccc3nc(Nc4cc(CN5CCN(C(=O)CC(F)(F)F)CC5)ccn4)[nH]c3c2)c1Cl,cell-free assay,competition with immobilised ligand,1 µM,97
